From ChEMBL document CHEMBL4266019, “Discovery and Structure-Activity-Relationship Study of N-Alkyl-5-hydroxypyrimidinone Carboxamides as Novel Antitubercular Agents Targeting Decaprenylphosphoryl-β-d-ribose 2'-Oxidase” (J Med Chem, 2018)
Converted amounts (≈) assume the structure as drawn. The source made the active and inactive calls. No cut-off for these calls is given here.

Legend:
[1] = test system: HepG2; assay: Cytotoxicity against human HepG2 cells in presence of glucose; assay type: cell-based
Procedure, shortened: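 HepG2 cells tested in DMEM/10% FBS supplemented with glucose.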

[2] = test system: HepG2; assay: Cytotoxicity against human HepG2 cells in presence of galactose; assay type: cell-based
Procedure, shortened: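 HepG2 cells tested in DMEM/10% FBS containing galactose.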

[3] = test system: Mycobacterium tuberculosis; assay: Bactericidal activity against Mycobacterium tuberculosis H37Rv under anaerobic condition at 1 to 50 fold MIC after 7 days; assay type: functional, organism-based
Procedure, shortened: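 Anaerobic H37Rv from the self-generated oxygen-depletion (Wayne) model exposed to 1×, 5×, 10×, 20× and 50× MIC in an anaerobic chamber for 7 days. CFU counted on 7H11/OADC plates.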

[4] = test system: Mycobacterium tuberculosis; assay: Bactericidal activity against Mycobacterium tuberculosis H37Rv under aerobic condition after 7 days; assay type: functional, organism-based
Procedure, shortened: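 Log-phase H37Rv (OD650 0.2) diluted 1000-fold in 7H9/ADC and exposed to 1×, 5×, 10×, 20× and 50× MIC in duplicate. Sampled at days 1, 2, 4 and 7; CFU counted on 7H11/OADC plates.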

[5] = test system: Mycobacterium tuberculosis; assay: Antitubercular activity against Mycobacterium tuberculosis H37Rv after 7 to 14 days in presence of GAST medium by two fold serial dilution method; assay type: functional
Procedure, shortened: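 MIC in GAST (glycerol/alanine/salts/Tween 80 defined medium), strain H37Rv; screening hits tested as duplicate 12-point MIC determinations with MgCl2 at 0.06, 6 or 60 mM.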

[6] = molecular target: T1, Decaprenylphosphoryl-beta-D-ribose oxidase (Mycobacterium tuberculosis (strain ATCC 25618 / H37Rv)) (UniProt P9WJF1); assay: Inhibition of DprE1 in Mycobacterium tuberculosis H37Rv assessed as bacterial growth inhibition after 4 weeks
T1 sequence (whole entry): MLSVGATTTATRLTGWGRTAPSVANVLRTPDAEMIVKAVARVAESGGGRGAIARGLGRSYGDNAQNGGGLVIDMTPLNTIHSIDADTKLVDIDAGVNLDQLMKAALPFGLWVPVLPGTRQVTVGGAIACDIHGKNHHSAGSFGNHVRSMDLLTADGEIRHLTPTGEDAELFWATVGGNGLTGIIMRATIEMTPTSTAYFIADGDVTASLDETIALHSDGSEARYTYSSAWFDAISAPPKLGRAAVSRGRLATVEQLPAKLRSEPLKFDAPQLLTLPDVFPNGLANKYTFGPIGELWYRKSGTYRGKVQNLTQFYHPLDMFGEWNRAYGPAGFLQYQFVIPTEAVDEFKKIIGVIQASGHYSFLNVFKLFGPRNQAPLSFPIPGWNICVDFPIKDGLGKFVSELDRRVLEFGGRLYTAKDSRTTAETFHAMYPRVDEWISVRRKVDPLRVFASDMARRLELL

[7] = test system: Mycobacterium tuberculosis; assay: Antitubercular activity against Mycobacterium tuberculosis H37Rv assessed as induction of DNA damage by precA-LUX/pradA-LUX reporter-gene assay; assay type: functional, organism-based
Procedure, shortened: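 DNA-damage read-out: induction of the recA and radA promoters measured as luminescence in H37Rv precA-LUX and pradA-LUX reporter strains.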

SMILES	IC50 [1] [µM]	IC50 [2] [µM]	also measured
CCn1c(Cc2ccccc2C(F)(F)F)nc(C(=O)NCc2ccccc2)c(O)c1=O	> 100	> 100	
Cn1c(Cc2ccccc2C(F)(F)F)nc(C(=O)NCc2ccccc2)c(O)c1=O	> 100	> 100	Activity [3]: inactive; Activity [4]: Dose-dependent effect; MIC [5]: 0.4 to 0.59 µM; MIC [6]: 3.13 µM (≈ 1.31 µg/mL); Activity [7]: inactive
CN(Cc1ccccc1)C(=O)c1nc(Cc2ccccc2C(F)(F)F)n(C)c(=O)c1O	> 100	> 100	
Cn1c(Cc2ccccc2C(F)(F)F)nc(C(=O)NCc2ccc3c(c2)OCO3)c(O)c1=O	> 100	> 100	
Cn1c(Cc2ccccc2C(F)(F)F)nc(C(=O)Nc2ccccc2)c(O)c1=O	> 100	> 100	
CC(NC(=O)c1nc(Cc2ccccc2C(F)(F)F)n(C)c(=O)c1O)c1ccccc1 (configuration not stated)	> 100	> 100	
Cn1c(Cc2ccccc2C(F)(F)F)nc(C(=O)CCc2ccccc2)c(O)c1=O	> 100	> 100	
Cn1c(Cc2ccccc2C(F)(F)F)nc(C(=O)NCc2cccnc2)c(O)c1=O	> 100	> 100	
Cn1c(Cc2ccccc2C(F)(F)F)nc(C(=O)NCc2ccccc2F)c(O)c1=O	> 100	> 100	
Cn1c(Cc2ccccc2C(F)(F)F)nc(C(=O)NCC2CCCCC2)c(O)c1=O	> 100	> 100	
Cn1c(Cc2ccccc2C(F)(F)F)nc(C(=O)NCc2ccccn2)c(O)c1=O	> 100	> 100	
COc1c(C(=O)NCc2ccccc2)nc(Cc2ccccc2C(F)(F)F)n(C)c1=O	> 100	> 100	
CC(c1ccccc1C(F)(F)F)c1nc(C(=O)NCc2ccccc2)c(O)c(=O)n1C (configuration not stated)	> 100	> 100	
Cn1c(Cc2ccccc2C(F)(F)F)nc(C(=O)NCc2ccc(F)cc2)c(O)c1=O	> 100	> 100	
O=C(NCc1ccccc1)c1nc(Cc2ccccc2C(F)(F)F)[nH]c(=O)c1O	> 100	> 100	
Cn1c(Cc2ccccc2)nc(C(=O)NCc2ccccc2)c(O)c1=O	> 100	> 100	
